Assay results taken from ChEMBL document CHEMBL5058577, “EUbOPEN Chemogenomics Library 2 (Multiplex)” (2022).
Non-standard residues stand in square brackets, D forms with d. Residues, ends and D or L forms follow the SMILES beside them.

System: Fibroblast
Test: Multiplex assay against human fibroblast
Format: toxicity, cell-based
Method in brief: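 Values for tubulin, mitochondrial-mass and membrane-permeability phenotypes are per cents of cells with healthy nuclei. These cells were identified by CellPathfinder machine-learning gating of live cells that had been stained at seeding with Hoechst33342, BioTracker Green Microtubule Cytoskeleton Dye, MitoTracker Red and Annexin V Alexa Fluor 680 and imaged on a CQ1 microscope at 37°C and 5% CO2 after compound addition. The gating first set Hoechst high-intensity objects apart from normal cells, then split normal cells into healthy, pyknosed or fragmented nuclei, and pyknosed cells into mitotic or apoptotic.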

[1] = 12 h, 1 µM, compound concentration 1 uM, replicate 1
[2] = 12 h, 1 µM, compound concentration 1 uM, replicate 2
[3] = 12 h, 10 µM, compound concentration 10 uM, replicate 1
[4] = 12 h, 10 µM, compound concentration 10 uM, replicate 2
[5] = 24 h, 1 µM, compound concentration 1 uM, replicate 1
[6] = 24 h, 1 µM, compound concentration 1 uM, replicate 2
[7] = 24 h, 10 µM, compound concentration 10 uM, replicate 1
[8] = 24 h, 10 µM, compound concentration 10 uM, replicate 2
[9] = 48 h, 1 µM, compound concentration 1 uM, replicate 1
[10] = 48 h, 1 µM, compound concentration 1 uM, replicate 2
[11] = 48 h, 10 µM, compound concentration 10 uM, replicate 1
[12] = 48 h, 10 µM, compound concentration 10 uM, replicate 2

CC(C)C[C@@H]1NC(=O)[C@@H](C(C)C)NC(=O)[C@@H]2CCCN2C(=O)[C@@H](CC(=O)O)NC(=O)[C@@H](Cc2c[nH]c3ccccc23)NC1=O [BQ-123] (cyclo(L[dW][dD]P[dV]))
Population Apoptotic (%) [1]: 57%
Population Fragmented Nuclei (%) [1]: 18%
Population Healthy Nuclei (%) [1]: 68%
Population Hoechst High Intensity Objects (%) [1]: 0%
Population Membrane Permeable-Phenotype (%) [1]: 1%
Population Mitochondria Different-Phenotype (%) [1]: 11%
Population Mitotic Cells (%) [1]: 42%
Population Normal (%) [1]: 100%
Population Pyknosed Nuclei (%) [1]: 13%
Population Tubulin-Different-Phenotype (%) [1]: 31%
Total Cell Count [1]: 105
Population Apoptotic (%) [2]: 21%
Population Fragmented Nuclei (%) [2]: 22%
Population Healthy Nuclei (%) [2]: 58%
Population Hoechst High Intensity Objects (%) [2]: 3%
Population Membrane Permeable-Phenotype (%) [2]: 5%
Population Mitochondria Different-Phenotype (%) [2]: 2%
Population Mitotic Cells (%) [2]: 78%
Population Normal (%) [2]: 96%
Population Pyknosed Nuclei (%) [2]: 18%
Total Cell Count [2]: 157
Population Apoptotic (%) [3]: 48%
Population Fragmented Nuclei (%) [3]: 15%
Population Healthy Nuclei (%) [3]: 65%
Population Hoechst High Intensity Objects (%) [3]: 2%
Population Membrane Permeable-Phenotype (%) [3]: 0%
Population Mitochondria Different-Phenotype (%) [3]: 9%
Population Mitotic Cells (%) [3]: 52%
Population Normal (%) [3]: 97%
Population Pyknosed Nuclei (%) [3]: 18%
Population Tubulin-Different-Phenotype (%) [3]: 33%
Total Cell Count [3]: 136
Population Apoptotic (%) [4]: 33%
Population Fragmented Nuclei (%) [4]: 30%
Population Healthy Nuclei (%) [4]: 48%
Population Membrane Permeable-Phenotype (%) [4]: 4%
Population Mitochondria Different-Phenotype (%) [4]: 3%
Population Mitotic Cells (%) [4]: 66%
Population Pyknosed Nuclei (%) [4]: 20%
Population Tubulin-Different-Phenotype (%) [4]: 46%
Total Cell Count [4]: 134
Population Apoptotic (%) [5]: 53%
Population Fragmented Nuclei (%) [5]: 19%
Population Healthy Nuclei (%) [5]: 66%
Population Hoechst High Intensity Objects (%) [5]: 1%
Population Membrane Permeable-Phenotype (%) [5]: 0%
Population Mitochondria Different-Phenotype (%) [5]: 5%
Population Mitotic Cells (%) [5]: 46%
Population Normal (%) [5]: 98%
Population Pyknosed Nuclei (%) [5]: 14%
Population Tubulin-Different-Phenotype (%) [5]: 24%
Total Cell Count [5]: 107
Population Apoptotic (%) [6]: 24%
Population Fragmented Nuclei (%) [6]: 23%
Population Healthy Nuclei (%) [6]: 57%
Population Hoechst High Intensity Objects (%) [6]: 6%
Population Membrane Permeable-Phenotype (%) [6]: 3%
Population Mitochondria Different-Phenotype (%) [6]: 3%
Population Mitotic Cells (%) [6]: 75%
Population Normal (%) [6]: 93%
Population Pyknosed Nuclei (%) [6]: 18%
Population Tubulin-Different-Phenotype (%) [6]: 25%
Total Cell Count [6]: 166
Population Apoptotic (%) [7]: 50%
Population Fragmented Nuclei (%) [7]: 19%
Population Healthy Nuclei (%) [7]: 64%
Population Hoechst High Intensity Objects (%) [7]: 8%
Population Membrane Permeable-Phenotype (%) [7]: 1%
Population Mitochondria Different-Phenotype (%) [7]: 5%
Population Mitotic Cells (%) [7]: 50%
Population Normal (%) [7]: 91%
Population Pyknosed Nuclei (%) [7]: 15%
Population Tubulin-Different-Phenotype (%) [7]: 32%
Total Cell Count [7]: 123
Population Apoptotic (%) [8]: 29%
Population Fragmented Nuclei (%) [8]: 27%
Population Healthy Nuclei (%) [8]: 50%
Population Hoechst High Intensity Objects (%) [8]: 0%
Population Membrane Permeable-Phenotype (%) [8]: 11%
Population Mitochondria Different-Phenotype (%) [8]: 3%
Population Mitotic Cells (%) [8]: 70%
Population Normal (%) [8]: 99%
Population Pyknosed Nuclei (%) [8]: 22%
Population Tubulin-Different-Phenotype (%) [8]: 50%
Population Apoptotic (%) [9]: 50%
Population Fragmented Nuclei (%) [9]: 18%
Population Healthy Nuclei (%) [9]: 70%
Population Hoechst High Intensity Objects (%) [9]: 3%
Population Membrane Permeable-Phenotype (%) [9]: 0%
Population Mitochondria Different-Phenotype (%) [9]: 12%
Population Mitotic Cells (%) [9]: 50%
Population Normal (%) [9]: 96%
Population Pyknosed Nuclei (%) [9]: 11%
Population Tubulin-Different-Phenotype (%) [9]: 25%
Total Cell Count [9]: 109
Population Apoptotic (%) [10]: 52%
Population Fragmented Nuclei (%) [10]: 28%
Population Healthy Nuclei (%) [10]: 56%
Population Hoechst High Intensity Objects (%) [10]: 4%
Population Membrane Permeable-Phenotype (%) [10]: 2%
Population Mitochondria Different-Phenotype (%) [10]: 4%
Population Mitotic Cells (%) [10]: 48%
Population Normal (%) [10]: 95%
Population Pyknosed Nuclei (%) [10]: 15%
Population Tubulin-Different-Phenotype (%) [10]: 39%
Total Cell Count [10]: 172
Population Apoptotic (%) [11]: 70%
Population Fragmented Nuclei (%) [11]: 26%
Population Healthy Nuclei (%) [11]: 59%
Population Hoechst High Intensity Objects (%) [11]: 5%
Population Membrane Permeable-Phenotype (%) [11]: 1%
Population Mitochondria Different-Phenotype (%) [11]: 5%
Population Mitotic Cells (%) [11]: 29%
Population Normal (%) [11]: 94%
Population Pyknosed Nuclei (%) [11]: 13%
Population Tubulin-Different-Phenotype (%) [11]: 38%
Total Cell Count [11]: 129
Population Apoptotic (%) [12]: 46%
Population Fragmented Nuclei (%) [12]: 45%
Population Healthy Nuclei (%) [12]: 42%
Population Hoechst High Intensity Objects (%) [12]: 6%
Population Membrane Permeable-Phenotype (%) [12]: 9%
Population Mitochondria Different-Phenotype (%) [12]: 3%
Population Mitotic Cells (%) [12]: 53%
Population Normal (%) [12]: 93%
Population Pyknosed Nuclei (%) [12]: 12%
Population Tubulin-Different-Phenotype (%) [12]: 51%
Total Cell Count [12]: 130
